The results in this text go back to ChEMBL document CHEMBL5252659, “Discovery of a Potent and Selective Naphthyridine-Based Chemical Probe for Casein Kinase 2” (ACS Med Chem Lett, 2023).

Series [1] is described as follows: Aqueous kinetic solubility of compound in PBS at pH 7.4 incubated for 24 hrs by Chemiluminescent nitrogen determination assay. The format is physicochemical. As to conditions: for solubility kinetic at 24 h: PBS, pH 7.4, read-out: Kinetic_solubility; for Kinetic_solubility: buffer, pH 7.4, 24 h.
In series [2] the target is T1, Casein kinase II subunit alpha (Homo sapiens, UniProt P68400). In words: Inhibition of C-terminal Nano-Luc fused human CK2alpha expressed in HEK293 cells using NanoBRET NanoGlo substrate in presence of tracer K10 by NanoBRET assay. Type of series: cell-based. For orientation: In BRET a luciferase serves as donor, and the signal depends on an acceptor being close.
The target in series [3] is T2, Casein kinase II subunit alpha' (Homo sapiens, UniProt P19784). In words: Inhibition of C-terminal Nano-Luc fused human CK2alpha' expressed in HEK293 cells using NanoBRET NanoGlo substrate in presence of tracer K5 by NanoBRET assay. Type of series: cell-based.
In series [4] the target is T1, Casein kinase II subunit alpha. In words: Inhibition of wild type human CK2alpha in presence of ATP by radiometric kinase assay.
The target of series [5] is T2, Casein kinase II subunit alpha'. In words: Inhibition of wild type human CK2alpha' in presence of ATP by radiometric kinase assay.
The target of series [6] is Phosphatidylinositol 4-phosphate 5-kinase type-1 gamma (Homo sapiens) (UniProt O60331). In words: Inhibition of wild type human PIP5K1C at 1 uM by DiscoverX scanMAX assay relative to control; values are per cent of control.
For series [7], the system named is RM-82. In words: (§1) Antiproliferative activity against human RM-82 cells assessed as inhibition of cell proliferation at 1 uM incubated for 5 days by WST-1 assay. Type of series: functional. The settings on record: time 5.0 day. In general terms: Tetrazolium assays rely on reduction of a dye to a coloured formazan, in cell work by metabolically active cells.
Series [8] deals with STA-ET-1. In words: (§2) Antiproliferative activity against human STA-ET-1 cells assessed as inhibition of cell proliferation at 1 uM incubated for 5 days by WST-1 assay. The format is functional. The settings on record: time 5.0 day. The essentials: (§3)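 Ewing sarcoma cell lines were exposed to a single 1 μM concentration for 5 days. Viability was reported as percent viability, as part of a preliminary single-dose screen.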

Series [9] concerns STA-ET-10. In words: (§4) Antiproliferative activity against human STA-ET-10 cells assessed as inhibition of cell proliferation at 1 uM incubated for 5 days by WST-1 assay. As to conditions: time 5.0 day. Type of series: functional. An outline of the steps:
as §3

The target in series [10] is Death-associated protein kinase 2 (Homo sapiens, UniProt Q9UIK4). In words: Inhibition of wild type human DAPK2 in presence of ATP by radiometric kinase assay.
Series [11] concerns the target T3, Homeodomain-interacting protein kinase 2 (Homo sapiens, UniProt Q9H2X6). In words: Inhibition of wild type human HIPK2 in presence of ATP by radiometric kinase assay.
Target sequence in this assay (Q9H2X6 whole entry): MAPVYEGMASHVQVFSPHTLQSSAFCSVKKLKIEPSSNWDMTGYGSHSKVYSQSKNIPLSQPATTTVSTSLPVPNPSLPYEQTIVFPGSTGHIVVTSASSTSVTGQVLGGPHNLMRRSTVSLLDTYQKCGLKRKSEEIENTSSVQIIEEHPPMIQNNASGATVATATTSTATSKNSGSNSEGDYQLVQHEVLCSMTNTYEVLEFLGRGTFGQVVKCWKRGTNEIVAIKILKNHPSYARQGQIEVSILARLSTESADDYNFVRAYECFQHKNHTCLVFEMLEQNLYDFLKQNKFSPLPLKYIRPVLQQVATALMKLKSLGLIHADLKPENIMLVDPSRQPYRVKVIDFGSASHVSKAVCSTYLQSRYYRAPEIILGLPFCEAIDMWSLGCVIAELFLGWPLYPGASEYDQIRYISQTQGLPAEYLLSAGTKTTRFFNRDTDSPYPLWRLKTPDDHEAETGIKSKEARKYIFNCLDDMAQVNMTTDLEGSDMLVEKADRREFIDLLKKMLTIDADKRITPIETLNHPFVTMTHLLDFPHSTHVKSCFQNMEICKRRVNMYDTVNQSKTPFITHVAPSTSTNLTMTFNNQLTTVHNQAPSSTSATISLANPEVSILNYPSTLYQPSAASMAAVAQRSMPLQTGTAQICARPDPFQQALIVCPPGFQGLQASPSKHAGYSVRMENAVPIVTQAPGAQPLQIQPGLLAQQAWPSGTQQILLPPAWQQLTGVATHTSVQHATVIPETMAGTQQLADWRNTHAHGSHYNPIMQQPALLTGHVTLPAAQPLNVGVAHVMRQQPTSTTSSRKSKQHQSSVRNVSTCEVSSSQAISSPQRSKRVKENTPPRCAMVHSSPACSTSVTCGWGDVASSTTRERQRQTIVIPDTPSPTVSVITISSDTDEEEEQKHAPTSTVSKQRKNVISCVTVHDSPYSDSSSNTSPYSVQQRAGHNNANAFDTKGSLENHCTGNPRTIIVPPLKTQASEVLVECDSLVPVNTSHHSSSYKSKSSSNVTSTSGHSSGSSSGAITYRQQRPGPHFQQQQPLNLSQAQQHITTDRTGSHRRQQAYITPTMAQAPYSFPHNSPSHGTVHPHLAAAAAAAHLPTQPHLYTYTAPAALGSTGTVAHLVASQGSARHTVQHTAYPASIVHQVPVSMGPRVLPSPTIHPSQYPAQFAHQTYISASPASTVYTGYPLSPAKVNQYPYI
Series [12] has as its system AMO1. In words: Antiproliferative activity against human AMO1 cells assessed as inhibition of cell proliferation at 1 uM incubated for 5 days by WST-1 assay. The format is functional. As to conditions: time 5 day. More on the design: scale not given: the % may be the effect or the level left.
Series [13] relates to L-363. In words: Antiproliferative activity against human L-363 cells assessed as inhibition of cell proliferation at 1 uM incubated for 5 days by WST-1 assay. The format is functional. Further details: scale not given: the % may be the effect or the level left. As to conditions: time 5 day.
Series [14] can be described thus: Permeability of compound incubated for 5 hrs by PAMPA based CLND assay. Type of series: ADME.
The target of series [15] is T3, Homeodomain-interacting protein kinase 2. In words: Inhibition of wild type human HIPK2 at 1 uM by DiscoverX scanMAX assay relative to control; values are per cent of control.
Target sequence in this assay (Q9H2X6 whole entry, looked up): as the sequence (Q9H2X6 whole entry) above
Series [16] concerns AMO1. In words: Antiproliferative activity against pomalidomide resistant human AMO1 cells assessed as inhibition of cell proliferation at 1 uM incubated for 5 days by WST-1 assay. Type of series: functional. More on the design: scale not given: the % may be the effect or the level left. The settings on record: time 5 day.
The test system of series [17] is L-363. In words: Antiproliferative activity against carfilzomib-resistant human L-363 cells assessed as inhibition of cell proliferation at 1 uM incubated for 5 days by WST-1 assay. The format is functional. More on the design: scale not given: the % may be the effect or the level left. The settings on record: time 5 day.
Series [18] relates to L-363. In words: Antiproliferative activity against bortezomib-resistant human L-363 cells assessed as inhibition of cell proliferation at 1 uM incubated for 5 days by WST-1 assay. Further details: scale not given: the % may be the effect or the level left. The settings on record: time 5 day. The format is functional.
Series [19] is described as follows: Antiproliferative activity against human MUG-Chor1 cells assessed as inhibition of cell proliferation at 1 uM incubated for 5 days by WST-1 assay. Type of series: functional. Further details: scale not given: the % may be the effect or the level left. The settings on record: time 5 day.
Series [20] is described as follows: as §1. The settings on record: time 5 day. Type of series: functional. More on the design: scale not given: the % may be the effect or the level left.
Series [21] in a line: as §2. Type of series: functional. Further details: scale not given: the % may be the effect or the level left. As to conditions: time 5 day. An outline of the steps:
as §3

A short description of series [22]: as §4. Type of series: functional. The settings on record: time 5 day. Further details: scale not given: the % may be the effect or the level left. The essentials:
as §3

Series [23] concerns MDA-MB-231. In words: Anticancer activity against human MDA-MB-231 cells assessed as cell growth inhibition at 2 to 10 uM incubated for 24 to 72 hrs by WST-1 assay. The settings on record: dose 2-10 µM, time lower […], time upper 72.0 hrs.

Molecules are shown by their SMILES. pIC50: −log10 of the molar value. Converted amounts (≈) assume the structure as drawn. The source made the active and inactive calls. No cut-off for these calls is given here.

T1 sequence (P68400 whole entry, the tested form may be a part): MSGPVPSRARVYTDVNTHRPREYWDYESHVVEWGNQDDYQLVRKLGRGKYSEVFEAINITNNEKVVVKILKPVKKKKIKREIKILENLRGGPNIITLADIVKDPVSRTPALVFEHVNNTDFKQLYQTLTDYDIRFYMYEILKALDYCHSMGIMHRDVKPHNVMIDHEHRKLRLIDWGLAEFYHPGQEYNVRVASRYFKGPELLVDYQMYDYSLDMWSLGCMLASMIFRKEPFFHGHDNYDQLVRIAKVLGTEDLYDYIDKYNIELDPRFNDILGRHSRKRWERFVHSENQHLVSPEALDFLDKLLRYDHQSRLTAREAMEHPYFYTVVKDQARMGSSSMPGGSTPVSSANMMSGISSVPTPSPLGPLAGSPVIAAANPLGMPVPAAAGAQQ
T2 sequence (P19784 whole entry, the tested form may be a part): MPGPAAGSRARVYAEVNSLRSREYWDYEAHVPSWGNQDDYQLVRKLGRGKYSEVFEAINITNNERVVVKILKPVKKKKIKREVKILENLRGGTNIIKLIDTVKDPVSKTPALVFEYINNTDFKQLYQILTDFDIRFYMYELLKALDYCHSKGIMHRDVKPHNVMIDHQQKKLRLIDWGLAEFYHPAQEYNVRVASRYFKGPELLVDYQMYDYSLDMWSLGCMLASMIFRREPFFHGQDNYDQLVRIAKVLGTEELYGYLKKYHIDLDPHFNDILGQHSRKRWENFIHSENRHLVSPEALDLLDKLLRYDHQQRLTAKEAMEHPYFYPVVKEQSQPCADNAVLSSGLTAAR
Chain of Phosphatidylinositol 4-phosphate 5-kinase type-1 gamma (Homo sapiens) (O60331 whole entry): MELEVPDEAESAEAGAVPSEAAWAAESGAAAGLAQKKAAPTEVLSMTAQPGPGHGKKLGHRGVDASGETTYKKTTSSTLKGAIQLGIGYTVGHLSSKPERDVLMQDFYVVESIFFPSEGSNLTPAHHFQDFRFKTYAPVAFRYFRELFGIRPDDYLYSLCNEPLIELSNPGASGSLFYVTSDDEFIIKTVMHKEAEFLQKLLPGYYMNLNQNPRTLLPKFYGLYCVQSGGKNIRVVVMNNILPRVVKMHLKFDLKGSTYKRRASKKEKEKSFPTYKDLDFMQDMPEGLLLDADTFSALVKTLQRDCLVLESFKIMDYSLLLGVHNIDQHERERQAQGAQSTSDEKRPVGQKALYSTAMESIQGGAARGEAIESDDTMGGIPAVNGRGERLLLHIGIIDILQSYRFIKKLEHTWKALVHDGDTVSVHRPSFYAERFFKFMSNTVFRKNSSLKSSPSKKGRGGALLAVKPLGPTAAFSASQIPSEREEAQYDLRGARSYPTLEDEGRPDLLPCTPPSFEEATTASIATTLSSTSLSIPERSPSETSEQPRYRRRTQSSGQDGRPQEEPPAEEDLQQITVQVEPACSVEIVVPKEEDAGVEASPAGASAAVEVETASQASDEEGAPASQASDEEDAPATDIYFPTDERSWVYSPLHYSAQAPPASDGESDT
Chain of Death-associated protein kinase 2 (Q9UIK4 whole entry): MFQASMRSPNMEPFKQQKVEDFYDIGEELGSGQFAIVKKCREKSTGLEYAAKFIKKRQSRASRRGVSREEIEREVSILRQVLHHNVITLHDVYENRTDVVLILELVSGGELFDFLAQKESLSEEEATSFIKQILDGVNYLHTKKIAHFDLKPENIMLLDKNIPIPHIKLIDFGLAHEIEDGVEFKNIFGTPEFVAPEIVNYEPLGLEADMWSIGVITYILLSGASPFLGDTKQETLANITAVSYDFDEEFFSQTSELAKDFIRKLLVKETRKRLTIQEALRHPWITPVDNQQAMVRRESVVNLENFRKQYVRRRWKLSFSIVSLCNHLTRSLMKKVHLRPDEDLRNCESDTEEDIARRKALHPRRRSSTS

On to `O=C(O)c1ccc2c(c1)nc(Nc1cccc(F)c1)c1ncncc12`, for which the solubility kinetic at 24 h in series [1] was 192 µM (≈ 64.2 µg/mL).

As to `O=C(O)c1ccc2c(c1)nc(NCc1ccccc1)c1ncccc12`, the pIC50 in series [2], in series [3], in series [4] and in [5] was under 5.00 throughout. Besides, the residual activity (usually the share of the control activity or signal that is left under treatment) in series [6] amounted to 15%.

As for `COc1cccc(CCNc2nc3cc(C(=O)O)ccc3c3cncnc23)c1`, the solubility kinetic at 24 h in series [1] turned out to be 152 µM (≈ 56.8 µg/mL).

For the compound `COc1cccc(Nc2nc3cc(C(=O)O)ccc3c3cnccc23)c1`, the solubility kinetic at 24 h in series [1] was determined as 190 µM (≈ 65.8 µg/mL).

As to `O=C(O)c1ccc2c(c1)nc(NCCc1cccc(F)c1)c1ccncc12`, the solubility kinetic at 24 h in series [1] was found to be 188 µM (≈ 67.8 µg/mL).

Regarding `N#Cc1cccc(Nc2nc3cc(C(=O)O)ccc3c3cnccc23)c1`, the Kinetic_solubility in [1] is 131.7 µM. The result in series [7], in series [8] and in series [9] was inactive.

In [1], `O=C(O)c1ccc2c(c1)nc(Nc1ccc3ccccc3c1)c1ccncc12` came in with a Kinetic_solubility of 32.8 µM.

Compound `N#Cc1cccc(Nc2nc3cc(C(=O)O)ccc3c3cncnc23)c1` displayed a Kinetic_solubility in series [1] of 66.7 µM. Further, the result in series [7], in [8] and in [9] was inactive.

For the compound `O=C(O)c1ccc2c(c1)nc(NCc1ccccc1)c1ncncc12`, the solubility kinetic at 24 h in series [1] was 211 µM (≈ 69.6 µg/mL). The results for the negative-log IC50 (pIC50) in [10] and in series [11] were 5.82 and 6.22, respectively. The results for the Activity in series [12] and in series [13] were 44% and 36%, respectively. The outcome in [7], in series [8] and in series [9] was inactive. Besides, in series [14], the permeability result is listed as “Permeable”. For the same compound, the residual activity in [15] is 30%.

`O=C(O)c1ccc2c(c1)nc(NCCc1ccccc1)c1ccncc12`: the solubility kinetic at 24 h in series [1] amounted to 171 µM (≈ 58.9 µg/mL).

As to `O=C(O)c1ccc2c(c1)nc(Nc1ccc(Cl)cc1)c1ncncc12`, the solubility kinetic at 24 h in series [1] came to 209 µM (≈ 73.3 µg/mL).

As to `CCC(=O)Nc1cc(Nc2cc(NC3CC3)n3ncc(C#N)c3n2)ccc1C`, the Activity stood at 9% in [12]; 9% in series [16]; 9% in series [13]; 9% in series [17]; 9% in [18]; 55% in [19]. Moreover, the result in series [8] and in series [9] was inactive.

Regarding `O=C(O)c1ccc2c(c1)nc(NCCc1ccccc1)c1ncncc12`, the Kinetic_solubility in series [1] amounted to 146.4 µM.

`O=C(O)c1ccc2c(c1)nc(Nc1cccc(Cl)c1)c1ccncc12` [SILMITASERTIB]: in [1], the Kinetic_solubility came out at 277.1 µM. Further, the Activity in series [20] is on record as 63%; in [21], 21%; in series [22] it was 63%. Moreover, the permeability result in [14] is “Permeable”. Moreover, in series [23], the result was Active.

In the case of `O=C(O)c1ccc2c(c1)nc(Nc1ccccc1)c1ccncc12`, in series [1], the solubility kinetic at 24 h was 184 µM (≈ 58.1 µg/mL).

`O=C(O)c1ccc2c(c1)nc(Nc1cccc(F)c1)c1ccncc12`: the solubility kinetic at 24 h in [1] was found to be 237 µM (≈ 78.9 µg/mL).

As to `O=C(O)c1ccc2c(c1)nc(NCCc1cccc(F)c1)c1ncncc12`, the Kinetic_solubility in series [1] turned out to be 147 µM.

As to `COc1cccc(CCNc2nc3cc(C(=O)O)ccc3c3cnccc23)c1`, the solubility kinetic at 24 h in series [1] came out at 180 µM (≈ 67.4 µg/mL).

In series [1], `O=C(O)c1ccc2c(c1)nc(Nc1ccc3ccccc3c1)c1ncncc12` registered a Kinetic_solubility of 54.3 µM.

As to `O=C(O)c1ccc2c(c1)nc(NCCc1cccc(Cl)c1)c1ccncc12`, in series [1], the solubility kinetic at 24 h was 184 µM (≈ 69.5 µg/mL).

`O=C(O)c1ccc2c(c1)nc(Nc1ccc(Cl)cc1)c1ccncc12` displayed a Kinetic_solubility in [1] of 25.3 µM.

`O=C(O)c1ccc2c(c1)nc(Nc1ccc(F)c(Cl)c1)c1ncncc12` registered a Kinetic_solubility in series [1] of 49.1 µM.

Compound `O=C(O)c1ccc2c(c1)nc(NCCc1cccc(Cl)c1)c1ncncc12` gave a Kinetic_solubility in series [1] of 109.1 µM.

With `O=C(O)c1ccc2c(c1)nc(Nc1ccc(F)c(Cl)c1)c1ccncc12`, the Kinetic_solubility in series [1] was 148.4 µM.

`O=C(O)c1ccc2c(c1)nc(NCc1ccccc1)c1ccncc12`: the solubility kinetic at 24 h in [1] was 202 µM (≈ 66.7 µg/mL).

As for `O=C(O)c1ccc2c(c1)nc(Nc1ccccc1Cl)c1ncncc12`, in [1], the Kinetic_solubility stood at 121.8 µM.

Take `O=C(O)c1ccc2c(c1)nc(Nc1ccccc1)c1ncncc12`: in series [1], the solubility kinetic at 24 h amounted to 168 µM (≈ 53.2 µg/mL).
